ChEMBL document CHEMBL5724801, “EUbOPEN Chemogenomics Library - Multiplex” (2024)
“And” between values parts separate entries of the source, which are not always exact repeats. Equal entries are not always repeated.

How the values were obtained:
U2OS = assay: Multiplex assay against U2OS; format: toxicity, cell-based; settings: human
Outline: (§1)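 Live cells carried four stains from seeding: Hoechst33342, BioTracker Green Microtubule Cytoskeleton Dye, MitoTracker Red and Annexin V Alexa Fluor 680. They were imaged on a CQ1 microscope at 37°C and 5% CO2 after compound addition. Using CellPathfinder machine-learning gating, cells were split into Hoechst high-intensity objects or normal cells, normal cells into healthy, pyknosed or fragmented nuclei, and pyknosed cells into mitotic or apoptotic; tubulin, mitochondrial-mass and membrane-permeability phenotypes are per cents of healthy-nucleus cells.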

Fibroblast = assay: Multiplex assay against human fibroblast; format: toxicity, cell-based; outline: as §1
[1] = 12 h, 1 µM, compound concentration 1 uM
[2] = 12 h, 10 µM, compound concentration 10 uM
[3] = 24 h, 1 µM, compound concentration 1 uM
[4] = 24 h, 10 µM, compound concentration 10 uM
[5] = 48 h, 1 µM, compound concentration 1 uM
[6] = 48 h, 10 µM, compound concentration 10 uM

`Cc1onc(-c2ccccc2Cl)c1C(=O)N(C)c1ccc(Cl)cc1` was tested, and the “Population Apoptotic (%)” value (U2OS; [1]) was 82% and 78%, the “Population Fragmented Nuclei (%)” value (U2OS; [1]) was 26% and 10% and the “Population Healthy Nuclei (%)” value (U2OS; [1]) was 67% and 79%. The “Population Hoechst High Intensity Objects (%)” value (U2OS; [1]) was 0% and 1%, the “Population Membrane Permeable-Phenotype (%)” value (U2OS; [1]) was 3% and 4% and the “Population Mitochondria Different-Phenotype (%)” value (U2OS; [1]) was 2% and 1%. For the same compound, the “Population Mitotic Cells (%)” value (U2OS; [1]) was 17% and 21%, the “Population Normal (%)” value (U2OS; [1]) was 99% and 98% and the “Population Pyknosed Nuclei (%)” value (U2OS; [1]) was 6% and 10%. The “Population Tubulin-Different-Phenotype (%)” value (U2OS; [1]) was 1% and 3%, the “Total Cell Count” value (U2OS; [1]) was 277 and 136 and the “Population Apoptotic (%)” value (U2OS; [2]) was 79% and 77%. The “Population Fragmented Nuclei (%)” value (U2OS; [2]) was 28% and 24%, the “Population Healthy Nuclei (%)” value (U2OS; [2]) was 58% and 56% and the “Population Hoechst High Intensity Objects (%)” value (U2OS; [2]) was 4% and 0%. The “Population Membrane Permeable-Phenotype (%)” value (U2OS; [2]) was 12% and 7%, the “Population Mitochondria Different-Phenotype (%)” value (U2OS; [2]) was 5% and 6% and the “Population Mitotic Cells (%)” value (U2OS; [2]) was 20% and 22%. For the same compound, the “Population Normal (%)” value (U2OS; [2]) was 95% and 99%, the “Population Pyknosed Nuclei (%)” value (U2OS; [2]) was 12% and 19% and the “Population Tubulin-Different-Phenotype (%)” value (U2OS; [2]) was 5% and 4%. The “Total Cell Count” value (U2OS; [2]) was 244 and 113, the “Population Apoptotic (%)” value (U2OS; [3]) was 100% and 83% and the “Population Fragmented Nuclei (%)” value (U2OS; [3]) was 23% and 11%. The “Population Healthy Nuclei (%)” value (U2OS; [3]) was 70% and 81%, the “Population Hoechst High Intensity Objects (%)” value (U2OS; [3]) was 0% and 1% and the “Population Membrane Permeable-Phenotype (%)” value (U2OS; [3]) was 2% and 4%. For the same compound, the “Population Mitochondria Different-Phenotype (%)” value (U2OS; [3]) was 2% and 5%, the “Population Mitotic Cells (%)” value (U2OS; [3]) was 0% and 16% and the “Population Normal (%)” value (U2OS; [3]) was 99% and 98%. For the same compound, the “Population Pyknosed Nuclei (%)” value (U2OS; [3]) was 5% and 7%, the “Population Tubulin-Different-Phenotype (%)” value (U2OS; [3]) was 0% and 2% and the “Total Cell Count” value (U2OS; [3]) was 328 and 168. The “Population Apoptotic (%)” value (U2OS; [4]) was 72% and 64%, the “Population Fragmented Nuclei (%)” value (U2OS; [4]) was 26% and 20% and the “Population Healthy Nuclei (%)” value (U2OS; [4]) was 62% and 66%. For the same compound, the “Population Hoechst High Intensity Objects (%)” value (U2OS; [4]) was 3%, the “Population Membrane Permeable-Phenotype (%)” value (U2OS; [4]) was 11% and 8% and the “Population Mitochondria Different-Phenotype (%)” value (U2OS; [4]) was 6% and 7%. For the same compound, the “Population Mitotic Cells (%)” value (U2OS; [4]) was 27% and 35%, the “Population Normal (%)” value (U2OS; [4]) was 96% and the “Population Pyknosed Nuclei (%)” value (U2OS; [4]) was 11% and 13%. The “Population Tubulin-Different-Phenotype (%)” value (U2OS; [4]) was 4% and 7%, the “Total Cell Count” value (U2OS; [4]) was 299 and 129 and the “Population Apoptotic (%)” value (U2OS; [5]) was 87% and 89%. For the same compound, the “Population Fragmented Nuclei (%)” value (U2OS; [5]) was 16% and 12%, the “Population Healthy Nuclei (%)” value (U2OS; [5]) was 75% and the “Population Hoechst High Intensity Objects (%)” value (U2OS; [5]) was 2% and 1%. For the same compound, the “Population Membrane Permeable-Phenotype (%)” value (U2OS; [5]) was 4% and 1%, the “Population Mitochondria Different-Phenotype (%)” value (U2OS; [5]) was 3% and 2% and the “Population Mitotic Cells (%)” value (U2OS; [5]) was 12% and 10%. The “Population Normal (%)” value (U2OS; [5]) was 97% and 98%, the “Population Pyknosed Nuclei (%)” value (U2OS; [5]) was 7% and 11% and the “Population Tubulin-Different-Phenotype (%)” value (U2OS; [5]) was 2% and 1%. The “Total Cell Count” value (U2OS; [5]) was 450 and 252, the “Population Apoptotic (%)” value (U2OS; [6]) was 69% and 90% and the “Population Fragmented Nuclei (%)” value (U2OS; [6]) was 22% and 23%. For the same compound, the “Population Healthy Nuclei (%)” value (U2OS; [6]) was 67% and 65%, the “Population Hoechst High Intensity Objects (%)” value (U2OS; [6]) was 3% and 2% and the “Population Membrane Permeable-Phenotype (%)” value (U2OS; [6]) was 10% and 9%. The “Population Mitochondria Different-Phenotype (%)” value (U2OS; [6]) was 5%, the “Population Mitotic Cells (%)” value (U2OS; [6]) was 30% and 10% and the “Population Normal (%)” value (U2OS; [6]) was 96% and 97%. The “Population Pyknosed Nuclei (%)” value (U2OS; [6]) was 9% and 11%, the “Population Tubulin-Different-Phenotype (%)” value (U2OS; [6]) was 4% and 3% and the “Total Cell Count” value (U2OS; [6]) was 413 and 182. The “Population Apoptotic (%)” value (Fibroblast; [1]) was 60% and 35%, the “Population Fragmented Nuclei (%)” value (Fibroblast; [1]) was 17% and 22% and the “Population Healthy Nuclei (%)” value (Fibroblast; [1]) was 68% and 50%. The “Population Hoechst High Intensity Objects (%)” value (Fibroblast; [1]) was 7% and 9%, the “Population Membrane Permeable-Phenotype (%)” value (Fibroblast; [1]) was 0% and 6% and the “Population Mitochondria Different-Phenotype (%)” value (Fibroblast; [1]) was 7% and 8%. For the same compound, the “Population Mitotic Cells (%)” value (Fibroblast; [1]) was 39% and 65%, the “Population Normal (%)” value (Fibroblast; [1]) was 92% and 90% and the “Population Pyknosed Nuclei (%)” value (Fibroblast; [1]) was 13% and 27%. The “Population Tubulin-Different-Phenotype (%)” value (Fibroblast; [1]) was 23% and 63%, the “Total Cell Count” value (Fibroblast; [1]) was 178 and 161 and the “Population Apoptotic (%)” value (Fibroblast; [2]) was 36% and 37%. The “Population Fragmented Nuclei (%)” value (Fibroblast; [2]) was 16% and 24%, the “Population Healthy Nuclei (%)” value (Fibroblast; [2]) was 70% and 48% and the “Population Hoechst High Intensity Objects (%)” value (Fibroblast; [2]) was 2% and 3%. For the same compound, the “Population Membrane Permeable-Phenotype (%)” value (Fibroblast; [2]) was 2% and 5%, the “Population Mitochondria Different-Phenotype (%)” value (Fibroblast; [2]) was 6% and 11% and the “Population Mitotic Cells (%)” value (Fibroblast; [2]) was 63% and 62%. The “Population Normal (%)” value (Fibroblast; [2]) was 97% and 96%, the “Population Pyknosed Nuclei (%)” value (Fibroblast; [2]) was 13% and 27% and the “Population Tubulin-Different-Phenotype (%)” value (Fibroblast; [2]) was 29% and 64%. For the same compound, the “Total Cell Count” value (Fibroblast; [2]) was 144 and 151, the “Population Apoptotic (%)” value (Fibroblast; [3]) was 44% and 39% and the “Population Fragmented Nuclei (%)” value (Fibroblast; [3]) was 18% and 22%. For the same compound, the “Population Healthy Nuclei (%)” value (Fibroblast; [3]) was 65% and 54%, the “Population Hoechst High Intensity Objects (%)” value (Fibroblast; [3]) was 7% and 12% and the “Population Membrane Permeable-Phenotype (%)” value (Fibroblast; [3]) was 0% and 8%. The “Population Mitochondria Different-Phenotype (%)” value (Fibroblast; [3]) was 1% and 4%, the “Population Mitotic Cells (%)” value (Fibroblast; [3]) was 55% and 60% and the “Population Normal (%)” value (Fibroblast; [3]) was 92% and 87%. The “Population Pyknosed Nuclei (%)” value (Fibroblast; [3]) was 16% and 23% and the “Total Cell Count” value (Fibroblast; [3]) was 178 and 182.
